Results as given in the EternaBench riboswitch data.

Test system: MS2 coat protein
Experiment: apparent Kd, MS2 coat protein; higher = weaker binding; RNA-MaP array; FMN 200 µM where present
Outline: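 Stalled E. coli RNA polymerase transcribed the designs on Illumina sequencing-chip clusters. SNAP-549-labelled MS2 coat protein was titrated from 0.7 or 1.5 nM, doubling to 3 µM, without and then with constant ligand, in 100 mM Tris-HCl pH 7.5, 80 mM KCl, 4 mM MgCl2, BSA, DTT, yeast tRNA and Tween-20. Per-cluster binding curves were fitted to green signal normalised to red-channel RNA signal and control-cluster median Fmax. The apparent Kd is the median of the filtered fits.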

[1] = designed as: OFF switch for flavin mononucleotide, no ligand
[2] = ligand present: flavin mononucleotide, designed as: OFF switch for flavin mononucleotide
[3] = designed as: ON switch for flavin mononucleotide, no ligand
[4] = ligand present: flavin mononucleotide, designed as: ON switch for flavin mononucleotide

Sequence	apparent Kd [1] [nM]	apparent Kd [2] [nM]	apparent Kd [3] [nM]	apparent Kd [4] [nM]
ACGUAUAGAGGAUAUAGUGAAUAUUACAUGAGGAUCACCCAUGUUCUUCAAAGCAUAUUCCUAGAAGGCUGAUGAA	44.8	83.6		
GCUCUUGUCAAGAAGGGCUCGCGGGACGCUGCAGCAGGAUAUUGACAUGAGGAUCACCCAUGUCGACCGGAACACCAUUGAGGG	22.2	196		
UAAAUGUGAGGAUAUUCGUAGUACUCGGAGACGAGUAUUACGGAGAAGGCACAUGAGGAUCACCCAUGUUCCUU	21.3	188		
AAUCCGUCACAUGAGGAUCACCCAUGUGACCCUACUAUUGGACAGGAUAUCCAAGGGUCGAAGCGGGAGAAGGGUCACAAUGGG			32.5	51.9
AUGAUGUCAGGAUAUCGUUGGCUCACUUGUGUGUGCCAGUUCGAGAAGGGACAUGAGGAUCACCCAUGUUUUUA	45	252		
CAUACACAUGAGGAUCACCCAUGUGAGGAUAUGCGUACGUUGUCCGUAGGCGACGUGCGCAGAAGGCGCGAGGU	37.7	35.9		
UGUAUGUAGGCAGGAUAUACAUGAAUAUAUAUGAUGUAGUAUGAUGUAACAUGAGGAUCACCCAUGUAGAAGGGCCGGUGUAUG	69.2	154		
UCGGCGCGAGGAUAUGCGGUUGCUUGGUAGGGUCGGAGCGUACAUGAGGAUCACCCAUGUAGAAGGCGCGCCGC	18.8	25		
UCCACUGCUGAGAAGGGAUACGUCUGGGUCGCAUCAGGAUAUCGAUACAGUGCAGCAUGAGGACAUGAGGAUCACCCAUGUGUG			102	49.6
GCCUCAUAGUAGAAGGGACUUUUACAGUAAUGUUUUUAGUGUAAAUAACAUGAGGAUCACCCAUGUCAGGAUAUACUAAGAGGC	5.82	6.35		
UAUUAAUAAUAAGGAUAUACGUCACUGCUUCGGCAGUGUGGUAAGAUCACAUGAGGAUCACCCAUGUAGAAGGAAUAUAAAAUU	11.2	9.26		
UGGUCAUCAUCAGGAUAUUAACAUGGGCUACAUUAAGAAGGGAUAGUGGGAGAGGAAGUGAAACAUGAGGAUCACCCAUGUUGU			32.9	16.2
GGAUAGGACAGAGGAUAUACGUGCGAGAGAUACUAGCAAAAUUUCCUCACAUGAGGAUCACCCAUGUAGAAGGCUGUCCUAUCG	162	195		
ACACAUGAGGAUCACCCAUGUAGUAAUAGCUUCCGGACCUCACAGGAUAUAUGCAAGUUCGUUGCGUAGAAGGGUGAACUCUAA			89	92.5
GGGUACAUCGGAGGAUAUCAUGUAAAUACAUGAGGAUCACCCAUGUCUAUGGAGACAUCGGAGAUUGAGAAGGCCGAUGUACCG			14.4	150
CUGGGUAAAAUGGGAGGUAGCUGGCAGGAUAUGACAUGAGGAUCACCCAUGUGGAGAUCUUGGGAUCAGAAGGGCCUGUGACCU	205	119		
AUGCUGUCAGGAUAUCGUUAAUUUAGUUGUUUGUAUUAGUUCGAGAAGGGACAUGAGGAUCACCCAUGUAUGUA	30.6	54.8		
CUGUGACGGUGCGCAAGUGGACGUAGAAGGGUCACAUGAGGAUCACCCAUGUGGGCCUGCGAGUGACAGGAUAUACGUUCGUGC	15	57		
GAUCUGACAGGAUAUACAUGAGGAUCACCCAUGUGCGAGCUAGCGAAAGCUAGCUCAGGUAGAAGGGUCAGAUC	12	16.4		
UAUUGACAAGGAUAUUUGCGUAGUAACAUGAGGAUCACCCAUGUGAUACUAUGGAGCUCGAAAGAAGGUGUGCGAG	20.5	22.8		
UUCUUGGCAGGAUAUGCUUUUUUAGACAUGAGGAUCACCCAUGUGAUGAUUAUUGGUUUUGCAGAAGGGCCUUAAU	53.6	87.5		
CUGGUCUAUGUAGGAUAUGGUGUAUAUGUAUUACCAGAAGGACAUGAGGAUCACCCAUGUGUCGUGGUAUGAGUAGGUGAUGUU	47.2	146		
AUACCACGAGGAUAUCGUCUAUAAUACAUGAGGAUCACCCAUGUUAUAUCUGUAAUGUUUCGAGAAGGCGUGUGUU	18.9	14.6		
UUUUAACAUGAGGAUCACCCAUGUGAGGAUAUCGUAUUUUUUAUUAAUAUUAAUAAAACGAGAAGGCACAUUUU	95.5	97.3		
ACAUGAGGAUCACCCAUGUAUACAUAGGAUAUUGAGGAUCAGGGAUGUUUUACAGGAUAUGUCUACAAGAAGGAUGCAAGUACA			32.7	29.1
CCGAGGCGAGGAUAUACAUGAGGAUCACCCAUGUCUGACCGACGCGCGCCAGGCAUAUGUAGAAGGCGCCGGAA	31.5	138		
UUAACUCAUGUAGGAUAUGCAUGGCGAAGCUACGCAGAAGGACAUGAGGAUCACCCAUGUUCUAGCGUCUGGAAACAGAUGCAA	67.9	359		
GAGGAUAGAGGAUAUGCAUAGAUACGGAUUCGUGUAGUACUACAUGAGGAUCACCCAUGUAGAAGGCUGUCCAG	12.7	22		

Sequence	apparent Kd [1] [nM]	apparent Kd [2] [nM]	apparent Kd [3] [nM]	apparent Kd [4] [nM]
GGAGAGGAAACAUGAGGAUCACCCAUGUGAGUGGUCCGAAUAUAGGAUAUCCACACGAGAAGUGUGGAGAAGGAUAACCUCUCC	73	90.2		
GUACGUGGACAGAAGGUGACAUGAGGAUCACCCAUGUUAGCUCGGGUACGAGCGAUCCGCGUGAUUGAGGAUAUGUCUGCGGGC	39.7	59		
GCGUAACAUGAGGAUCACCCAUGUACCCGAGAAUUCGGGUGUAGAAGGGUGACCGGUCGUUUGGCACAGGAUAUACACGCUGUG			37.1	11.5
AGCUCCGCUCGAGGAUAUAGCUGCAUGUAGUGUCCUGAGGCACAUGAGGAUCACCCAUGUGUAGGCUAGAAGGCGACGGACAUU	43.3	152		
UUAUUAAAUGUAGGAUAUGCAUAUUAUUAUUAUGCAGAAGGACAUGAGGAUCACCCAUGUAUAUUAUUAUUAUUUAUUAUAUAU	44.8	65.6		
AGAAACUACGAGAAGGACAUAUGAUUAAGACUAAACAUGAGGAUCACCCAUGUAGGAUAUCGUAGUUUCAGGAUCGUGAGAUCA	7.27	20.1		
GCAAAGCCUGACAUGAGGAUCACCCAUGUUAGAUUGUUAUGUCAGGAUAUUGUCUAGCAACUAGACAAGAAGGGAUGCUCUGCC			377	194
UUGCGGUAGGAGAAGGACAGAGGCGGAAACACAUACAUGAGGAUCACCCAUGUAGGAUAUCCUACCUAACGCGGACUCCUCCAG	5.85	6.43		
GGAUCCAUGUAGAAGGCUGUCUUAAAAUAGGACAGAGGAUAUACAUGAGGAUCACCCAUGUACUCCUUUAAAAGGAUCCAAAUA	5.5	8.65		
UCAUACAUGAGGAUCACCCAUGACAUGAGGAUCACCCAUGUGCAGGAUAUACGUGAUAUAAUAUAGUAGAAGGGCAGACCAAAA	42.8	55.1		
UGUUAGUAGACAGGAUAUUGAAUGUUAAGUAUUAACAUGAGGAUCACCCAUGUAUUUGAUUGGUACAAGAAGGGUCAUGUUUGU			265	606
ACAACAGGCAGAGGAUAUGACUGGGUAGGAGUAACAUGAGGAUCACCCAUGUUAGAAGGCUGCGUCAAACAGCGAAAGGUACGC	52.4	91.6		
UGUCGGAGCAGAGGAUAUAUACAUGAGGAUCACCCAUGUAAAGAUCAAAGCUGGAAACAGCAAGUAUAGAAGGCUGCUCCGACA	120	295		
UUGCGGUAGGAGAAGGACAGAGGCGGAAACACAAACAUGAGGAUCACCCAUGUAGGAUAUCCUACCUAACGCGGACUCCUCCAG	6.3	8.88		
AAAAAACAAGGAUAUACGAAGGAUGGUUAUCUUAAUUUUUGACAUGAGGAUCACCCAUGUAGAAGGUGUUAAAA	37.9	76.2		
GGGUGGCGUAGAGGAUAUGUGUUACAUGAGGAUCACCCAUGUGCAUAUGAUGUUCGUGUGUCUGCAUAGAAGGCUACGUCGCUA			28.3	27.6
GUAGUGUGAGGAUAUGAUUAAUAGACGGGAUUGCGACUGCAUCAGAAGGCACAUGAGGAUCACCCAUGUAUGAA	18.8	51.9		
UCAUAUAUACAAGGAUAUCAAUGAUUUGUAGAUCCUACAUGAGGAUCACCCAUGUUUUUAUAUUUUGAGAAGGUGUAGUGUCUU			178	352
CUUUCAUUUUAGGAUAUCGAGUUGGCGAUAGCUCGAGAAGGGAAUACAUGAGGAUCACCCAUGUCGGGUCACGU	177	173		
GUAGCAUACCGAGGAUAUUCAUACCGGAAACGGACAUGAGGAUCACCCAUGUGGCGAAAGCCUUGGGAGAAGGCGGUAUGCUAC			638	22.8
ACGUUUUAUGCAGGAUAUUGACAUAUAUUUAAACAAGAAGGGCAUUACAUGAGGAUCACCCAUGUUAUAAUGGUAUUUAAGUUC	14.7	15.6		
CAUGACGAAGGAUAUACAUGAGGAUCACCCAUGUGGUCAUGGAAUUACGUGUUCUCGCGUAGAAGGUUGUAGAG	11.3	12.8		
AUACUCAUGUAAGGAUAUGCAGCCGUUUCGGCUGCAGAAGGUACUAAAAUACAUGAGGAUCACCCAUGUCUCUCGCAUUGCGAG			753	117
ACAUUAGUACCACAUGUAUUACAUGAGGAUCACCCAUGUUACUAGGAUAUGUAUUAGAAUUUACAACAGAAGGAGUUAUUAUGU	17.2	17.1		
CUACUCAUGUAAGGAUAUGCAGCCGAAACGGCUGCAGAAGGUACUAUAAUACAUGAGGAUCACCCAUGUAAAAUAAAUAAAGUU			33.8	14.7
GGUUGGCGAGGAUAUACAUGAGGAUCACCCAUGUGGUCCUGUGGCUGGUCUUAACUUUGUAGAAGGCGCGGGUC	66	82.8		
AGCUUCGGUGUCAGGAUAUGGGAAAGGGAACUUACCCAGAAGGGACAUGAGGAUCACCCAUGUGGCUUGACAUG	45.3	109		
